Experimental data taken from ChEMBL document CHEMBL4308833, “A Thieno[2,3- d]pyrimidine Scaffold Is a Novel Negative Allosteric Modulator of the Dopamine D2 Receptor” (J Med Chem, 2018).
Calls of active or inactive are those of the source. The calls are words filed in the database; no cut-off is given here.

Key:
[1] = target: D(2) dopamine receptor (Homo sapiens) (UniProt P14416); assay: Displacement of [3H]Raclopride from recombinant human D2L receptor expressed in Flp-In CHO cell membranes after 2 to 3 hrs by microbeta counting method
Sequence of D(2) dopamine receptor (Homo sapiens) (P14416 whole entry): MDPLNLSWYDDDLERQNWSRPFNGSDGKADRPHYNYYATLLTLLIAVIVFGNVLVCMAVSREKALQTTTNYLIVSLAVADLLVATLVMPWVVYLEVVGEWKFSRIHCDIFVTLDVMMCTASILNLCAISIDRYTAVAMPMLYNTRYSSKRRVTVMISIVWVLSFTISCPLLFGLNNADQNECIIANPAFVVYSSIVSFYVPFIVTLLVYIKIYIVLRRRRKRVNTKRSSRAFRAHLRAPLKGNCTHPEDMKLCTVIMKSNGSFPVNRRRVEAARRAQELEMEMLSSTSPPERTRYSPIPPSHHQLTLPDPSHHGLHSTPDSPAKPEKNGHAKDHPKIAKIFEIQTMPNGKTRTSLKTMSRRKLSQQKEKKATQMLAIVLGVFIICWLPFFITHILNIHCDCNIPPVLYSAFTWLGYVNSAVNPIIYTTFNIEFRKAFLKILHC
Method in brief: (§1)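 hD2LR FlpIn CHO membrane homogenate (15 µg protein) was co-incubated with 0.5 nM [3H]raclopride and test compound at 10^-3 to 10^-7 M (half-log dilutions from DMSO stock, in duplicate). Incubation was 2-3 h at 25 °C in HEPES buffer, pH 7.4. Nonspecific binding was defined with 10 µM haloperidol. Filtration was followed by scintillation counting. KB and cooperativity α were obtained from an allosteric ternary complex model.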

[2] = target: D(2) dopamine receptor (Homo sapiens) (UniProt P14416); assay: Negative allosteric modulation of recombinant human D2L receptor expressed in Flp-In CHO cells assessed as inhibition of dopamine-induced reduction in forskolin stimulated cAMP accumulation by measuring co-operativity factor up to 100 uM preincubated for 30 mins followed by forskolin stimulation and measured after 30 mins by BRET assay; assay type: functional, cell-based
[3] = target: D(2) dopamine receptor (Homo sapiens) (UniProt P14416); assay: (§2) Negative allosteric modulation of recombinant human D2L receptor expressed in Flp-In CHO cells assessed as inhibition of dopamine-induced reduction in forskolin stimulated cAMP accumulation preincubated for 30 mins followed by forskolin stimulation and measured after 30 mins by BRET assay; assay type: functional, cell-based
[4] = target: D(2) dopamine receptor (Homo sapiens) (UniProt P14416); assay: as §2, with “accumulation by measuring modulation of dopamine efficacy” for “accumulation”; assay type: functional, cell-based
[5] = target: D(3) dopamine receptor (Homo sapiens) (UniProt P35462); assay: Displacement of [3H]Raclopride from recombinant D3 receptor (unknown origin) expressed in Flp-In CHO cell membranes after 2 to 3 hrs by microbeta counting method
Sequence of D(3) dopamine receptor (Homo sapiens) (P35462 whole entry): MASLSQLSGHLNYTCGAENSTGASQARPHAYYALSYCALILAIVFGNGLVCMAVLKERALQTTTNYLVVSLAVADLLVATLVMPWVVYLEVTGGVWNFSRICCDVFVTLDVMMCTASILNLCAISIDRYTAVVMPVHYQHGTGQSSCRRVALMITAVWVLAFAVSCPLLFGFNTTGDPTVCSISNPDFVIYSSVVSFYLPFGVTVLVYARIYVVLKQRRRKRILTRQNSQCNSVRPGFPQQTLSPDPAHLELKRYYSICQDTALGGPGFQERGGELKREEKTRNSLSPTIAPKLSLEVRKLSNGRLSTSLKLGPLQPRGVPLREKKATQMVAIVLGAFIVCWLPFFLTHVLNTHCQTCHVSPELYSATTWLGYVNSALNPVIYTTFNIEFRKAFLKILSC
Method in brief: (§3)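 In FlpIn CHO membranes expressing hD3R, compound was tested for displacement of [3H]raclopride in equilibrium binding. Competition curves were fitted with an allosteric ternary complex model to give KB and the net cooperativity factor with [3H]raclopride. Data are at least three independent experiments in duplicate.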

Homo sapiens = species on record: Homo sapiens; assay: Selectivity ratio of Kb for recombinant D3 receptor (unknown origin) expressed in Flp-In CHO cell membranes to Kb for recombinant human D2L receptor expressed in Flp-In CHO cell membranes; assay type: cell-based
[6] = target: D(2) dopamine receptor (Homo sapiens) (UniProt P14416); assay: Displacement of [3H]Raclopride from recombinant human D2L receptor expressed in Flp-In CHO cell membranes assessed as co-operativity factor after 2 to 3 hrs by microbeta counting method; method in brief: as §1
[7] = target: D(2) dopamine receptor (Homo sapiens) (UniProt P14416); assay: as §2, with “accumulation by measuring co-operativity factor” for “accumulation”; assay type: functional, cell-based
[8] = target: D(3) dopamine receptor (Homo sapiens) (UniProt P35462); assay: Displacement of [3H]Raclopride from recombinant D3 receptor (unknown origin) expressed in Flp-In CHO cell membranes assessed as co-operativity factor after 2 to 3 hrs by microbeta counting method; method in brief: as §3
[9] = target: D(2) dopamine receptor (Homo sapiens) (UniProt P14416); assay: Allosteric modulation of recombinant human D2L receptor expressed in Flp-In CHO cell membranes assessed as dissociation of [3H]Raclopride at 100 uM in presence of haloperidol after 2 to 3 hrs by microbeta counting method (reference value: 0.02 +/- 0.004 /min); assay type: cell-based
Method in brief: (§4)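 Membranes from FlpIn CHO cells stably expressing hD2LR were incubated with 0.5 nM [3H]raclopride for 60 min in HEPES/NaCl/MgCl2/EGTA/EDTA buffer, pH 7.4, at 25 °C. Dissociation was then started by adding 10 µM haloperidol, with or without modulator. Bound radioactivity was collected by filtration and scintillation counting. Curves were fitted for koff, and t1/2 = 0.6931/koff.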

[10] = target: D(2) dopamine receptor (Homo sapiens) (UniProt P14416); assay: Allosteric modulation of recombinant human D2L receptor expressed in Flp-In CHO cell membranes assessed as dissociation half life for [3H]Raclopride at 100 uM in presence of haloperidol after 2 to 3 hrs by microbeta counting method (reference value: 34.2 min); assay type: cell-based; method in brief: as §4

Structure (SMILES) | Kb [1] | pKb [1] | inhibition [2] | Kb [3] | pKb [3] | log(activity) [4] | Kb [5] | pKb [5] | Activity [6] | log(activity) [6] | log(activity) [7] | Activity [4] | Activity [8] | log(activity) [8] | Activity [7] | K [9] | T1/2 [10] | Selectivity ratio (Homo sapiens)
CCN(CC)c1nc(CC2CCOCC2)nc2sc3c(c12)CCCC3 | 35 µM | 4.45 | inactive | – | – | – | – | – | – | – | – | – | – | – | – | – | – | –
CCN(CC)c1nc(CCCCN2CCOCC2)nc2sc3c(c12)CCCC3 | 16 µM | 4.79 | – | 1.77 µM | 5.8 | 1.07 | 10 µM | 4.99 | – | – | – | – | – | – | – | – | – | 1.6
FC(F)(F)c1cccc(Nc2ncnc3sc4c(c23)CCCC4)c1 | 31 µM | 4.51 | – | 25.4 µM | 4.6 | -1.02 | 0.2 µM | 6.65 | 0.39 | -0.41 | 0 | 0.1 | 0.06 | -0.39 | – | – | – | 140
FC(F)(F)c1cccc(Nc2nc(CN3CCOCC3)nc3sc(Cc4ccccc4)cc23)c1 | 50 µM | 4.3 | inactive | – | – | – | – | – | – | – | – | – | – | – | – | – | – | –
FC(F)(F)c1cccc(Nc2nc(CN3CCOCC3)nc3sccc23)c1 | – | 3.91 | inactive | – | – | – | – | – | – | – | – | – | – | – | – | – | – | –
CCN(CC)c1nc(CCCCN2CCOCC2)nc2sccc12 | 3 µM | 5.51 | – | 1.3 µM | 5.89 | -0.82 | 0.9 µM | 6.06 | – | – | -1.34 | 0.15 | – | – | 0.05 | – | – | 3.5
Cc1sc2nc(CN3CCOCC3)nc(Nc3cccc(C(F)(F)F)c3)c2c1C | – | 3.59 | inactive | – | – | – | – | – | – | – | – | – | – | – | – | – | – | –
CN(C)c1nc(CN2CCOCC2)nc2sc(Cc3ccccc3)cc12 | 30 µM | 4.51 | – | 4.9 µM | 5.31 | -0.84 | – | – | – | – | -0.17 | 0.15 | – | – | 0.68 | – | – | –
FC(F)(F)c1cccc(Nc2ncnc3sccc23)c1 | 63 µM | 4.2 | – | 0.8 µM | 6.13 | 0 | – | – | – | – | -0.43 | – | – | – | 0.37 | – | – | –
CNc1nc(CN2CCOCC2)nc2sc3c(c12)CCCC3 | 53 µM | 4.28 | inactive | – | – | – | – | – | – | – | – | – | – | – | – | – | – | –
CCN(CC)c1nc(CN2CCOCC2)nc2sccc12 | 1.3 µM | 5.89 | – | 3.13 µM | 5.5 | -0.62 | 11 µM | 4.95 | – | – | -1.1 | 0.24 | – | – | 0.08 | – | – | 0.1
CCN(CC)c1ncnc2sccc12 | 23 µM | 4.65 | – | 4.6 µM | 5.31 | -0.89 | – | – | 0.1 | -1.01 | 0 | 0.13 | – | – | – | – | – | –
CCN(CC)c1ncnc2sc3c(c12)CCCC3 | 17 µM | 4.76 | – | 1.92 µM | 5.72 | -3 | – | – | – | – | 0 | – | – | – | – | – | – | –
FC(F)(F)c1cccc(Nc2nc(CN3CCOCC3)nc3scc(C4CCCCC4)c23)c1 | 38 µM | 4.42 | inactive | – | – | – | – | – | – | – | – | – | – | – | – | – | – | –
FC(F)(F)c1cccc(Nc2nc(CN3CCOCC3)nc3sc(C4CCCCC4)cc23)c1 | 45.8 µM | 4.34 | – | 5.37 µM | 5.27 | 0 | – | – | – | – | -0.9 | – | – | – | 0.13 | – | – | –
O=c1[nH]cnc2sc3c(c12)CCCC3 | – | – | inactive | – | – | – | – | – | – | – | – | – | – | – | – | – | – | –
FC(F)(F)c1cccc(Nc2nc(CCCCN3CCOCC3)nc3sccc23)c1 | 19 µM | 4.71 | – | 1.4 µM | 5.85 | -1.21 | – | – | – | – | -0.88 | 0.06 | – | – | 0.13 | – | – | –
FC(F)(F)c1cccc(Nc2nc(CN3CCOCC3)nc3sc(-c4ccccc4)cc23)c1 | 45 µM | 4.35 | inactive | – | – | – | – | – | – | – | – | – | – | – | – | – | – | –
FC(F)(F)c1cccc(Nc2nc(CN3CCOCC3)nc3scc(-c4ccccc4)c23)c1 | 48.6 µM | 4.31 | inactive | – | – | – | – | – | 0.13 | -0.88 | – | – | – | – | – | – | – | –

The next lines start with results.

Kb [1] | pKb [1] | inhibition [2] | Kb [3] | pKb [3] | log(activity) [4] | Kb [5] | pKb [5] | Activity [6] | log(activity) [6] | log(activity) [7] | Activity [4] | Activity [8] | log(activity) [8] | Activity [7] | K [9] | T1/2 [10] | Structure (SMILES) | Selectivity ratio (Homo sapiens)
13 µM | 4.89 | – | 1.63 µM | 5.79 | -0.4 | – | – | – | – | -0.68 | 0.4 | – | – | 0.21 | – | – | FC(F)(F)c1cccc(Nc2nc(CCCN3CCOCC3)nc3sc4c(c23)CCCC4)c1 | –
16.6 µM | 4.78 | – | 3.87 µM | 5.41 | -0.55 | 0.3 µM | 6.54 | – | – | 0 | 0.28 | 0.39 | -0.4 | – | 0.038 min⁻¹ | 18.1 min | FC(F)(F)c1cccc(Nc2nc(CN3CCOCC3)nc3sc4c(c23)CCCC4)c1 | 57
35 µM | 4.45 | – | 2.81 µM | 5.55 | -3 | – | – | – | – | -1.22 | – | – | – | 0.06 | – | – | Oc1cccc(Nc2nc(CN3CCOCC3)nc3sc4c(c23)CCCC4)c1 | –
– | – | – | 8.39 µM | 5.08 | -0.4 | – | – | – | – | 0 | 0.4 | – | – | – | – | – | Fc1cccc(Nc2nc(CN3CCOCC3)nc3sc4c(c23)CCCC4)c1 | –
70 µM | 4.16 | – | 0.981 µM | 6.01 | 0 | – | – | – | – | -0.63 | – | – | – | 0.23 | – | – | FC(F)(F)c1cccc(Nc2nc(CCN3CCOCC3)nc3sc4c(c23)CCCC4)c1 | –
59 µM | 4.23 | – | 11.4 µM | 4.95 | 0 | – | – | – | – | -0.9 | – | – | – | 0.13 | – | – | FC(F)(F)c1cccc(Nc2nc(CN3CCOCC3)nc3sc4c(c23)CCC4)c1 | –
100 µM | 3.99 | – | 0.622 µM | 6.22 | -0.63 | 52 µM | 4.28 | 0.39 | -0.41 | -0.89 | 0.23 | 0.37 | -0.44 | 0.13 | – | – | FC(F)(F)c1cccc(Nc2nc(CC3CCOCC3)nc3sc4c(c23)CCCC4)c1 | 2
37 µM | 4.43 | inactive | – | – | – | – | – | – | – | – | – | – | – | – | – | – | FC(F)(F)c1cccc(Nc2nc(CN3CCOCC3)nc3sc4c(c23)CCCCC4)c1 | –
– | 3.98 | inactive | – | – | – | – | – | – | – | – | – | – | – | – | – | – | FC(F)(F)c1cccc(Nc2nc(CN3CCOCC3)nc3sc4c(c23)CCCCCC4)c1 | –
99 µM | 4 | – | 7.46 µM | 5.13 | -0.95 | – | – | – | – | 0 | 0.11 | – | – | – | – | – | c1ccc(Nc2nc(CN3CCOCC3)nc3sc4c(c23)CCCC4)cc1 | –
22 µM | 4.66 | inactive | – | – | – | – | – | – | – | – | – | – | – | – | – | – | FC(F)(F)c1cccc(Oc2nc(CN3CCOCC3)nc3sc4c(c23)CCCC4)c1 | –
3.31 µM | 5.48 | – | 0.611 µM | 6.21 | -1.5 | – | 3.97 | 0.09 | -1.03 | -0.72 | 0.03 | 0.2 | -0.69 | 0.19 | – | – | FC(F)(F)c1cccc(Nc2nc(CCCCN3CCOCC3)nc3sc4c(c23)CCCC4)c1 | 0.03
48 µM | 4.32 | – | 8.02 µM | 5.1 | -0.53 | – | – | – | – | -0.73 | 0.29 | – | – | 0.19 | – | – | COc1cccc(Nc2nc(CN3CCOCC3)nc3sc4c(c23)CCCC4)c1 | –
39 µM | 4.41 | – | 6.98 µM | 5.16 | -0.22 | – | – | – | – | -0.46 | 0.6 | – | – | 0.34 | – | – | FC(F)(F)c1cccc(Nc2nc(CN3CCCCC3)nc3sc4c(c23)CCCC4)c1 | –
